Assays:
[1] = molecular target: CDK4/Cyclin D3 (Homo sapiens) (UniProt P11802+P30281); assay: Inhibition of human CDK4/CyclinD3 at 1 uM by enzymatic radiometric assay; type: protein-complex assay
Outline: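 Kinase panel run through the Eurofins KinaseProfiler, with compound at a fixed 1 µM. Values are means of two independent experiments.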

[2] = molecular target: Vascular endothelial growth factor receptor 2 (Homo sapiens, UniProt P35968); assay: Inhibition of human VEGFR2 at 1 uM by enzymatic radiometric assay
[3] = test system: A549; assay: Growth inhibition of human A549 cells incubated for 72 hrs at 1 uM by CCK8 assay; type: functional; conditions: A549, 72 h, read-out: GI
Outline: (§1)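 CCK8 viability assay on a panel of human cancer cell lines, with an initial screen at fixed concentrations of 1 µM and 10 µM.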

[4] = test system: A549; assay: Growth inhibition of human A549 cells incubated for 72 hrs at 10 uM by CCK8 assay; type: functional; conditions: A549, 72 h, read-out: GI; outline: as §1
[5] = test system: OVCAR-5; assay: Growth inhibition of human OVCAR5 cells incubated for 72 hrs at 10 uM by CCK8 assay; type: functional; conditions: OVCAR-5, 72 h, read-out: GI; outline: as §1
[6] = test system: T47D; assay: Growth inhibition of human T47D cells incubated for 72 hrs at 1 uM by CCK8 assay; type: functional; conditions: read-out: GI; outline: as §1
[7] = test system: NCI-H1299; assay: Growth inhibition of human H1299 cells incubated for 72 hrs at 1 uM by CCK8 assay; type: functional; conditions: NCI-H1299, 72 h, read-out: GI; outline: as §1
[8] = test system: NCI-H460; assay: Growth inhibition of human H460 cells incubated for 72 hrs at 10 uM by CCK8 assay; type: functional; conditions: NCI-H460, 72 h, read-out: GI; outline: as §1
[9] = test system: OVCAR-5; assay: Growth inhibition of human OVCAR5 cells incubated for 72 hrs at 1 uM by CCK8 assay; type: functional; conditions: OVCAR-5, 72 h, read-out: GI; outline: as §1
[10] = test system: NCI-H460; assay: Growth inhibition of human H460 cells incubated for 72 hrs at 1 uM by CCK8 assay; type: functional; conditions: NCI-H460, 72 h, read-out: GI; outline: as §1
[11] = test system: SiHa; assay: Growth inhibition of human SiHa cells incubated for 72 hrs at 10 uM by CCK8 assay; type: functional; conditions: read-out: GI; outline: as §1
[12] = test system: T47D; assay: Growth inhibition of human T47D cells incubated for 72 hrs at 10 uM by CCK8 assay; type: functional; conditions: read-out: GI; outline: as §1
[13] = test system: SiHa; assay: Growth inhibition of human SiHa cells incubated for 72 hrs at 1 uM by CCK8 assay; type: functional; conditions: read-out: GI; outline: as §1
[14] = test system: NCI-H1299; assay: Growth inhibition of human H1299 cells incubated for 72 hrs at 10 uM by CCK8 assay; type: functional; conditions: NCI-H1299, 72 h, read-out: GI; outline: as §1
[15] = test system: HeLa; assay: Growth inhibition of human HeLa cells incubated for 72 hrs at 10 uM by CCK8 assay; type: functional; conditions: read-out: GI; outline: as §1
[16] = test system: HeLa; assay: Growth inhibition of human HeLa cells incubated for 72 hrs at 1 uM by CCK8 assay; type: functional; conditions: read-out: GI; outline: as §1

Vascular endothelial growth factor receptor 2, sequence (P35968 whole entry): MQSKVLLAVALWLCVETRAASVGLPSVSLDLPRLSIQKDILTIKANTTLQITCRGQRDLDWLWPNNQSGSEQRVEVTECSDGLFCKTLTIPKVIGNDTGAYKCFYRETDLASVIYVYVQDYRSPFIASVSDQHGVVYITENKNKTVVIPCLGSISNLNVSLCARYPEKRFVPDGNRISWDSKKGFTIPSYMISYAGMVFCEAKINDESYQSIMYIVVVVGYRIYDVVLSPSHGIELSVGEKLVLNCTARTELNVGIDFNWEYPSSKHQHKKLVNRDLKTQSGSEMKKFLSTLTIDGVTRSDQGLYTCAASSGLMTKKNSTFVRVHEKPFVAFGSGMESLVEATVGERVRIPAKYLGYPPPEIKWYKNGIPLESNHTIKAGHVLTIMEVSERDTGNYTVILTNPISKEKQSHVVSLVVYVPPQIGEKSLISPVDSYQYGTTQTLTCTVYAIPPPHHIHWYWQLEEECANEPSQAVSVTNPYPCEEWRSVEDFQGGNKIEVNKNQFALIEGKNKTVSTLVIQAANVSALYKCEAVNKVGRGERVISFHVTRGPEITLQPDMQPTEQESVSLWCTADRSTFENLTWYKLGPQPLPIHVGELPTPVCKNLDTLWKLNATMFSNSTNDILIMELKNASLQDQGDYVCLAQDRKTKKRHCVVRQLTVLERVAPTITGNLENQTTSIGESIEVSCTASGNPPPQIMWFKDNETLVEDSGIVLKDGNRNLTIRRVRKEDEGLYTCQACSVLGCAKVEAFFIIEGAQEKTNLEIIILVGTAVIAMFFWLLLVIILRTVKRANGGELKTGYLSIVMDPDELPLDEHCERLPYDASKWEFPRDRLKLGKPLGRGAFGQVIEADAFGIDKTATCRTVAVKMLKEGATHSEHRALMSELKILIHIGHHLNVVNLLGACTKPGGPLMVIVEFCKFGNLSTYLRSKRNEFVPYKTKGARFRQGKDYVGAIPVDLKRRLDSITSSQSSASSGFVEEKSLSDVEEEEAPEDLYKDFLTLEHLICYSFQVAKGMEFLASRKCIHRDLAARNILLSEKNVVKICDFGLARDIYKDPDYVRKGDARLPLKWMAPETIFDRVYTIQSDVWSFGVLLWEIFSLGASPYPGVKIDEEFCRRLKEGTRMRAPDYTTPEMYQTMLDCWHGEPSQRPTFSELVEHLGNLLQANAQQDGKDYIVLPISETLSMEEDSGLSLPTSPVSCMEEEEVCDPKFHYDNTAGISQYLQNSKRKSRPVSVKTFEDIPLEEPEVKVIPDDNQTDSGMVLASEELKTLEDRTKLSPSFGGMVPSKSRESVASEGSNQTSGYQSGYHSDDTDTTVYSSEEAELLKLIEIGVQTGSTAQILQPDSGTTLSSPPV

SMILES | inhibition [1] | inhibition [2] | inhibition of growth at 1 µM [3] | inhibition of growth at 10 µM [4] | inhibition of growth at 10 µM [5] | inhibition of growth at 1 µM [6] | inhibition of growth at 1 µM [7] | inhibition of growth at 10 µM [8] | inhibition of growth at 1 µM [9] | inhibition of growth at 1 µM [10] | inhibition of growth at 10 µM [11] | inhibition of growth at 10 µM [12] | inhibition of growth at 1 µM [13] | inhibition of growth at 10 µM [14] | inhibition of growth at 10 µM [15] | inhibition of growth at 1 µM [16]
CN(C)C(=O)c1cc2cnc(Nc3ccc(N4CCN(C(=O)C5(C(=O)Nc6ccc(F)cc6)CC5)CC4)cn3)nc2n1C1CCCC1 | 97% | -8% | – | – | – | – | – | – | – | – | – | – | – | – | – | –
Cc1ccc(NC(=O)C2(C(=O)Nc3ccc(Nc4ncc5cc(C(=O)N(C)C)n(C6CCCC6)c5n4)cc3)CC2)cc1 | 62% | 9% | 40.2% | 90.6% | 80.6% | 47.9% | – | – | – | – | 104% | 99.6% | 37% | 84.5% | – | –
CN(C)C(=O)c1cc2cnc(Nc3ccc(NC(=O)C4(C(=O)Nc5ccc(Cl)cc5)CC4)cc3)nc2n1C1CCCC1 | 65% | 5% | 24.7% | 100% | 85.3% | 22.8% | 52.2% | 95.7% | 8.1% | 21.3% | – | 95% | -0.8% | 88.6% | – | –
CN(C)C(=O)c1cc2cnc(Nc3ccc(NC(=O)C4(C(=O)Nc5cccc(F)c5)CC4)cc3)nc2n1C1CCCC1 | 61% | 7% | 33.2% | 91.8% | 85.6% | -3.2% | 64.2% | 98.8% | 26.3% | 45.1% | 107% | -0.4% | 29.7% | 87% | – | –
COc1cccc(NC(=O)C2(C(=O)Nc3ccc(Nc4ncc5cc(C(=O)N(C)C)n(C6CCCC6)c5n4)cc3)CC2)c1 | 66% | -2% | 77.2% | 96% | – | 56.3% | – | – | – | – | – | 93.5% | – | – | – | –
CN(C)C(=O)c1cc2cnc(Nc3ccc(N)cn3)nc2n1C1CCCC1 | – | – | – | – | 68% | 18.8% | 60.1% | 62% | 12.3% | -0.6% | 61.5% | 61.1% | -21.2% | 82.1% | 68.7% | 3.7%
CN(C)C(=O)c1cc2cnc(Nc3ccc(NC(=O)C4(C(=O)Nc5cccc(Cl)c5)CC4)cc3)nc2n1C1CCCC1 | 44% | 15% | 8.3% | 90.7% | 88.1% | 39.3% | 47.9% | 101% | 15.5% | 44% | 97.3% | 92.6% | 16.2% | 84.1% | – | –
CN(C)C(=O)c1cc2cnc(Nc3ccc(NC(=O)C4(C(=O)Nc5cccc(Br)c5)CC4)cc3)nc2n1C1CCCC1 | 72% | 6% | 20.2% | 92.2% | 89.6% | 29.1% | 46.6% | – | 0.04% | – | 92.5% | 94.6% | 13.9% | 77.5% | – | –
CN(C)C(=O)c1cc2cnc(Nc3ccc(NC(=O)C4(C(=O)Nc5ccc(C#N)cc5)CC4)cc3)nc2n1C1CCCC1 | 84% | 21% | 86.1% | 95% | – | – | – | – | – | – | – | – | – | – | – | –
Cc1cccc(NC(=O)C2(C(=O)Nc3ccc(Nc4ncc5cc(C(=O)N(C)C)n(C6CCCC6)c5n4)cc3)CC2)c1 | 66% | 5% | 35.2% | 86.1% | – | 45.7% | – | – | – | – | – | 95.3% | – | – | – | –

Further lines, with some results ahead:

inhibition [1] | inhibition [2] | SMILES | inhibition of growth at 1 µM [3] | inhibition of growth at 10 µM [4] | inhibition of growth at 10 µM [5] | inhibition of growth at 1 µM [6] | inhibition of growth at 1 µM [7] | inhibition of growth at 10 µM [8] | inhibition of growth at 1 µM [9] | inhibition of growth at 1 µM [10] | inhibition of growth at 10 µM [11] | inhibition of growth at 10 µM [12] | inhibition of growth at 1 µM [13] | inhibition of growth at 10 µM [14] | inhibition of growth at 10 µM [15] | inhibition of growth at 1 µM [16]
85% | -3% | CN(C)C(=O)c1cc2cnc(Nc3ccc(NC(=O)C4(C(=O)Nc5ccc(F)cc5)CC4)cn3)nc2n1C1CCCC1 | – | – | – | – | – | – | – | – | – | – | – | – | – | –
53% | 29% | CN(C)C(=O)c1cc2cnc(Nc3ccc(NC(=O)C4(C(=O)Nc5cccc(C#N)c5)CC4)cc3)nc2n1C1CCCC1 | 70.8% | 73.6% | – | – | – | – | – | – | – | – | – | – | – | –
82% | 8% | CN(C)C(=O)c1cc2cnc(Nc3ccc(NC(=O)C4(C(=O)Nc5ccccc5)CC4)cc3)nc2n1C1CCCC1 | 75% | 88.8% | 77.1% | 52.8% | 71.2% | 95.9% | 52.1% | 42.4% | 106% | 93.9% | 58% | 90.5% | – | –
48% | 26% | CN(C)C(=O)c1cc2cnc(Nc3ccc(NC(=O)C4(C(=O)Nc5ccc(Br)cc5)CC4)cc3)nc2n1C1CCCC1 | -6.6% | 90.3% | 87.8% | 21.1% | 27.6% | 96.4% | 13.7% | 31.5% | 98.8% | 94.3% | 23.2% | 76.9% | – | –
77% | 19% | COc1ccc(NC(=O)C2(C(=O)Nc3ccc(Nc4ncc5cc(C(=O)N(C)C)n(C6CCCC6)c5n4)cc3)CC2)cc1 | 74.4% | 78.5% | – | 76.4% | – | – | – | – | – | 96.1% | – | – | – | –
26% | -10% | CN(C)C(=O)c1cc2cnc(Nc3ccc(NC(=O)C4(C(=O)Nc5cccc(C(F)(F)F)c5)CC4)cc3)nc2n1C1CCCC1 | 15.7% | 89.2% | – | 9.7% | – | – | – | – | – | 92.7% | – | – | – | –
75% | -2% | CN(C)C(=O)c1cc2cnc(Nc3ccc(NC(=O)C4(C(=O)Nc5ccccc5F)CC4)cc3)nc2n1C1CCCC1 | 79.1% | 88.6% | 82.6% | 85.2% | 70.2% | 93.1% | 58% | 28.2% | 103% | 97.8% | 63.4% | 89.6% | – | –
77% | 2% | COC(=O)c1ccc(NC(=O)C2(C(=O)Nc3ccc(Nc4ncc5cc(C(=O)N(C)C)n(C6CCCC6)c5n4)cc3)CC2)cc1 | 77.1% | 92% | – | – | – | – | – | – | – | – | – | – | – | –
76% | -7% | COC(=O)c1cccc(NC(=O)C2(C(=O)Nc3ccc(Nc4ncc5cc(C(=O)N(C)C)n(C6CCCC6)c5n4)cc3)CC2)c1 | 10.5% | 91% | – | – | – | – | – | – | – | – | – | – | – | –
32% | 1% | CN(C)C(=O)c1cc2cnc(Nc3ccc(NC(=O)C4(C(=O)Nc5ccc(C(F)(F)F)cc5)CC4)cc3)nc2n1C1CCCC1 | -25.3% | 87.9% | – | 29.6% | – | – | – | – | – | 94.9% | – | – | – | –
94% | 24% | CN(C)C(=O)c1cc2cnc(Nc3ccc(NC(=O)C4(C(=O)Nc5cccc(O)c5)CC4)cc3)nc2n1C1CCCC1 | – | – | 86% | 80.7% | 77.5% | 94.9% | 58.5% | 75.5% | 75.7% | 83.7% | -19.8% | 78.5% | 96.6% | 57%
87% | 33% | CN(C)C(=O)c1cc2cnc(Nc3ccc(NC(=O)C4(C(=O)Nc5ccc(F)cc5)CC4)cc3F)nc2n1C1CCCC1 | – | – | 33% | 6.3% | 52.3% | 53% | -0.9% | 11.9% | 44.4% | 67.9% | 6.6% | 82.6% | 49.5% | 6.2%
